{"source": "ChEMBL document CHEMBL4049387", "about": "“Combination of l-Carnitine with Lipophilic Linkage-Donating Gemcitabine Derivatives as Intestinal Novel Organic Cation Transporter 2-Targeting Oral Prodrugs” (J Med Chem, 2017)", "key": {"BXPC-3": {"tested_on": "BXPC-3", "experiment": "Cytotoxicity against human BxPC3 cells assessed as decrease in cell viability after 48 hrs by MTT assay", "assay_type": "functional, cell-based", "procedure,_shortened": "(§1)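 BxPC-3 and Caco-2 cells exposed to compounds for 48 h. Viability read by MTT assay kit. IC50 calculated from dose-response.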"}, "Spleen [1]": {"tested_on": "Spleen", "experiment": "Drug uptake in mouse spleen at 102 mg/kg, po administered as single dose at 0.5 hrs post dose", "assay_type": "ADME, organism-based", "details": "in vivo; call rule not given here", "procedure,_shortened": "(§2)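 Mice, three per time point, single oral dose of 102 mg/kg (equivalent to 50 mg/kg gemcitabine). Heart, liver, spleen, lung, kidney and brain collected at 0.16, 0.5 and 2 h, rinsed in saline. 0.3 g tissue homogenized 1 min in 1 mL saline, spun 13,000 rpm 4 °C 5 min. Gemcitabine measured in supernatant.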"}, "Mus musculus [2]": {"tested_on": "Mus musculus", "experiment": "Toxicity in Kunming mouse assessed as […] degeneration in lung at 102 mg/kg, po administered once daily for 14 days by hematoxylin/eosin staining based optical microscopic analysis", "assay_type": "organism-based", "details": "in vivo, 336 h", "procedure,_shortened": "(§3)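 Kunming mice, four per group, dosed orally once daily for 14 days with 102 mg/kg or saline control; body weight recorded every other day. Heart, liver, spleen, lung and kidney fixed in 10% buffered formalin, paraffin-embedded, sectioned, stained with hematoxylin and eosin, and examined by optical microscopy.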"}, "[3]": {"molecular_target": "T1, Organic cation/carnitine transporter 2 (Rattus norvegicus, UniProt O70594)", "T1 sequence (O70594 whole entry)": "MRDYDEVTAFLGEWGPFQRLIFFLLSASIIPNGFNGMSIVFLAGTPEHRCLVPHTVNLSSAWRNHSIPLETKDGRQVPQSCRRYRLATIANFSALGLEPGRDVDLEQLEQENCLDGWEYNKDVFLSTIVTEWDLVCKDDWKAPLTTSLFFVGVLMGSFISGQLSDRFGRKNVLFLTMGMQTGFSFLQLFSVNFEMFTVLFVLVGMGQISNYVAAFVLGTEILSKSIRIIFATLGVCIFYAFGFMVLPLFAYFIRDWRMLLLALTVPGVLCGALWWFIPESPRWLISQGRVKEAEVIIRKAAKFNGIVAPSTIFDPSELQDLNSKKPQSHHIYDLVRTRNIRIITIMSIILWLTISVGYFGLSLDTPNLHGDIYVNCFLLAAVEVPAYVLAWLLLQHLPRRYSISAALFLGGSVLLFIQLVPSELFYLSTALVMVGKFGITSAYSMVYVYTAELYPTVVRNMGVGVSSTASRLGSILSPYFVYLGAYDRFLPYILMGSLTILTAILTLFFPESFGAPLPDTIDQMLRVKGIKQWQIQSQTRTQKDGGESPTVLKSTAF", "experiment": "Ratio of drug transport assessed as OCTN2 transporter mediated effective permeability in rat jejunum at 76 uM in absence of L-carnitine to drug transport assessed as OCTN2 transporter mediated effective permeability in rat jejunum at 76 uM in presence of L-carnitine", "assay_type": "ADME"}, "Lung": {"tested_on": "Lung", "experiment": "Drug uptake in mouse lung at 102 mg/kg, po administered as single dose at 0.5 hrs post dose", "assay_type": "ADME, organism-based", "details": "in vivo", "procedure,_shortened": "as §2"}, "Caco-2 [4]": {"tested_on": "Caco-2", "experiment": "Cytotoxicity against human Caco2 cells assessed as decrease in cell viability after 48 hrs by MTT assay", "assay_type": "functional, cell-based", "details": "Caco-2, 48 h", "procedure,_shortened": "as §1"}, "Caco-2 [5]": {"tested_on": "Caco-2", "experiment": "Ratio of IC50 for cytotoxicity against human Caco2 cells in presence of L-carnitine to IC50 for cytotoxicity against human Caco2 cells in absence of L-carnitine", "assay_type": "functional"}, "[6]": {"experiment": "Half life in rat intestinal homogenates at 5 uM by HPLC method", "assay_type": "ADME, tissue-based, Intestine", "procedure,_shortened": "(§4)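 Compound at 5 µM final in rat plasma, 20% rat hepatic homogenate or 20% rat intestinal homogenate at 37 °C for 24 h. Homogenates made by homogenizing 0.3 g saline-washed tissue in 1 mL saline, spun 13,000 rpm 4 °C 5 min. Sampled at intervals, analysed by HPLC. t1/2 = 0.693/k.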"}, "[7]": {"experiment": "Tmax in Wistar rat at 50 mg/kg, po administered as single dose by UPLC-MS/MS method", "assay_type": "ADME, organism-based", "details": "in vivo", "procedure,_shortened": "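Wistar rats, six per group, single oral dose equivalent to 50 mg/kg gemcitabine; separate group given gemcitabine iv at 7.5 mg/kg. Oral sampling at 5, 10, 15, 30 min and 1, 2, 4, 6, 8, 12, 24 h; iv at 15, 30 min and 2, 4, 8, 12, 24 h. Blood into THU-pretreated heparinized tubes, centrifuged 3000 × g 15 min, plasma at -80 °C. Prodrug and gemcitabine quantified by UPLC-MS/MS. F = AUCpo×Div/AUCiv/Dpo×100%.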"}, "[8]": {"molecular_target": "T2, Organic cation/carnitine transporter 2 (Homo sapiens, UniProt O76082)", "T2 sequence (O76082 whole entry)": "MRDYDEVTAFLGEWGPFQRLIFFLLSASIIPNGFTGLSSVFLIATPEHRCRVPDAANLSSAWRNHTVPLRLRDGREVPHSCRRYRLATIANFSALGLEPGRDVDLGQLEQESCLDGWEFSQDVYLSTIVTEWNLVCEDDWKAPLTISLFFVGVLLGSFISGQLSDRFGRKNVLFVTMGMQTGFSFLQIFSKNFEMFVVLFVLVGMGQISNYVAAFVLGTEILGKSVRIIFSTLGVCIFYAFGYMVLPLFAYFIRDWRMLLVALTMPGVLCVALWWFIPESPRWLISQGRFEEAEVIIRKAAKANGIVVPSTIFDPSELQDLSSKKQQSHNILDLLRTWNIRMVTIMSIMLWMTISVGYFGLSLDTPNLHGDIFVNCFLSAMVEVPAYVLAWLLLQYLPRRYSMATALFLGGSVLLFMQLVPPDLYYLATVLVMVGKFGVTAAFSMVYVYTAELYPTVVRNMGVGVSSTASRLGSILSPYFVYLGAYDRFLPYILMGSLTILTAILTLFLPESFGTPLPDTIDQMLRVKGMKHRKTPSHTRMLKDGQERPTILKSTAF", "experiment": "Ratio of drug transport assessed as OCTN2 transporter mediated cell permeability in human Caco2 cells at 25 uM in absence of L-carnitine to drug transport assessed as OCTN2 transporter mediated cell permeability in human Caco2 cells at 25 uM in presence of L-carnitine", "assay_type": "ADME, cell-based", "details": "caco-2, 25 µM", "procedure,_shortened": "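Caco-2 cells seeded at 1.0×10^5 cells/well on 0.4 µm polycarbonate inserts, cultured 21 days in MEM; monolayers with TEER over 250 Ω·cm² used. Compound at 25 µM final in HBSS, added apically, with or without 100 µM L-carnitine, 37 °C. Basolateral samples taken at 15, 30, 45, 60, 90, 120 min. Analysed by UPLC-MS/MS to give Papp. Triplicate runs.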"}, "Spleen [9]": {"tested_on": "Spleen", "experiment": "Drug uptake in mouse spleen at 102 mg/kg, po administered as single dose at 2 hrs post dose", "assay_type": "ADME, organism-based", "details": "in vivo", "procedure,_shortened": "as §2"}, "[10]": {"experiment": "Half life in rat plasma at 5 uM by HPLC method", "assay_type": "ADME, cell-free", "procedure,_shortened": "as §4"}, "[11]": {"molecular_target": "T2, Organic cation/carnitine transporter 2", "experiment": "Drug transport assessed as Vmax for OCTN2 transporter mediated drug uptake in human Caco2 cells after 10 mins by Eadie-Hofstee plot method", "assay_type": "ADME, cell-based", "details": "caco-2, 10 min"}, "Mus musculus [12]": {"tested_on": "Mus musculus", "experiment": "Toxicity in Kunming mouse assessed as inflammatory infiltrates in hepatocytes at 102 mg/kg, po administered once daily for 14 days by hematoxylin/eosin staining based optical microscopic analysis", "assay_type": "organism-based", "details": "in vivo, 336 h", "procedure,_shortened": "as §3"}, "Mus musculus [13]": {"tested_on": "Mus musculus", "experiment": "Toxicity in Kunming mouse assessed as inflammatory infiltrates in kidney at 102 mg/kg, po administered once daily for 14 days by hematoxylin/eosin staining based optical microscopic analysis", "assay_type": "organism-based", "details": "in vivo, 336 h", "procedure,_shortened": "as §3"}, "[14]": {"experiment": "Half life in rat hepatic homogenates at 5 uM by HPLC method", "assay_type": "ADME, tissue-based, Liver", "procedure,_shortened": "as §4"}}, "data": [{"smiles": "C[N+](C)(C)CC(CC(=O)[O-])OC(=O)CCCCC(=O)Nc1ccn([C@@H]2O[C@H](CO)[C@@H](O)C2(F)F)c(=O)n1", "note": "(some centres not stated)", "values": [{"measurement": "Activity", "setting": "BXPC-3", "result": "Dose-dependent effect"}, {"measurement": "IC50", "setting": "BXPC-3; BXPC-3, 48 h", "result": 0.32, "unit": "µM"}, {"measurement": "Drug uptake", "setting": "Spleen [1]", "result": "Active"}, {"measurement": "Activity", "setting": "Mus musculus [2]", "result": "Non-Toxic"}, {"measurement": "Ratio", "setting": "[3]", "result": 11}, {"measurement": "Drug uptake", "setting": "Lung", "result": "Active"}, {"measurement": "IC50", "setting": "Caco-2 [4]", "result": 40.9, "unit": "µM"}, {"measurement": "Ratio IC50", "setting": "Caco-2 [5]", "result": 8}, {"measurement": "half-life at 5 µM", "setting": "[6]", "result": 78.7, "unit": "h"}, {"measurement": "Tmax", "setting": "[7]", "result": 1.3, "unit": "h"}, {"measurement": "Ratio", "setting": "[8]", "result": "1.6 to 3.6"}, {"measurement": "Drug uptake", "setting": "Spleen [9]", "result": "Not Active"}, {"measurement": "half-life at 5 µM", "setting": "[10]", "result": 6.2, "unit": "h"}, {"measurement": "Vmax", "setting": "[11]", "result": 0.286, "unit": "nmol/mg"}, {"measurement": "Activity", "setting": "Mus musculus [12]", "result": "Non-Toxic"}, {"measurement": "Activity", "setting": "Mus musculus [13]", "result": "Non-Toxic"}, {"measurement": "half-life at 5 µM", "setting": "[14]", "result": 17.4, "unit": "h"}]}]}
